# Measurements gathered from unrelated publications.
# Each line is one published result; the experiments were not run side by side.
# PTGS1: Prostaglandin G/H synthase 1 (PTGS1, Homo sapiens, UniProt P23219)
# CCKBR: Gastrin/cholecystokinin type B receptor (CCKBR, Homo sapiens, UniProt P32239)
# FAAH: Fatty-acid amide hydrolase 1 (FAAH, Homo sapiens, UniProt O00519)
# MMP3: Stromelysin-1 (MMP3, Homo sapiens, UniProt P08254)
# HTR2C: 5-hydroxytryptamine receptor 2C (HTR2C, Homo sapiens, UniProt P28335)
# Tmem97: Sigma intracellular receptor 2 (Tmem97, Rattus norvegicus, UniProt Q5U3Y7)
# ROCK1: Rho-associated protein kinase 1 (ROCK1, Homo sapiens, UniProt Q13464)
# MTNR1A: Melatonin receptor type 1A (MTNR1A, Homo sapiens, UniProt P48039)
Compound,target,observed,action,technique,tested at,setting,inhibition [%]
O=C(Nc1cccnn1)N1CCN([C@@H]2CCOc3cc(C(F)(F)F)ccc32)CC1,PTGS1,enzyme activity,inhibitor,,20 µM,,1
CN(CCN1CCC(OC(=O)Nc2ccccc2-c2ccccc2)CC1)C(=O)c1ccc(CN2CCC(C(N)=O)CC2)cc1,CCKBR,ligand displacement,,radioligand,1 µM,,-9
Cc1cccc(N(C)C(=O)Oc2nsnc2N2CCCCC2)c1,FAAH,enzyme activity,inhibitor,,10 µM,cell membranes,9
Nc1ncnc2c1ncn2[C@@H]1O[C@H](C[C@@H](N)CC[C@H](N)C(=O)O)[C@@H](O)[C@H]1O,"mRNA cap guanine-N(7) methyltransferase (RNMT, Homo sapiens, UniProt O43148)",enzyme activity,inhibitor,,50 µM,,98.2
N=C(N)c1ccc2cc(OC(=O)c3ccc(N=C(N)N)cc3)ccc2c1,MMP3,enzyme activity,inhibitor,,10 µM,,0
COCCN(CCOC)C(=O)[C@@]12C[C@@H]1[C@@H](n1cnc3c(N)nc(Cl)nc31)[C@H](O)[C@@H]2O,HTR2C,ligand displacement,,radioligand,10 µM,,12
c1ccc(C(NCCNC(c2ccccc2)c2ccccc2)c2ccccc2)cc1,CCKBR,cell-free assay,,,10 µM,,33
CN(C(=O)Oc1nsnc1N1CCCCC1)c1ccc(F)cc1,FAAH,enzyme activity,inhibitor,,10 µM,cell membranes,22
COc1ccc(S(=O)(=O)N2CCCCC2)cc1C,CCKBR,ligand displacement,,radioligand,10 µM,,< 30
c1ccc(OCc2cc(OC[C@@H]3CCN3)on2)cc1,Tmem97,ligand displacement,,radioligand,10 µM,,< 50
C[C@H](C(=O)N[C@H]1COc2ccccc2[C@@H]1S(C)(=O)=O)c1ccc(F)cc1,PTGS1,enzyme activity,inhibitor,,10 µM,,-24
CN(C(=O)Oc1nsnc1N1CCCCC1)C1CCCCCC1,FAAH,enzyme activity,inhibitor,,10 µM,cell membranes,21
CN(C)C(=O)COC(=O)Cc1ccc(OC(=O)c2ccc(NC(=N)N)cc2)cc1,MMP3,enzyme activity,inhibitor,,10 µM,,27
CN(C(=O)Oc1nsnc1N1CCCCC1)c1cccc(F)c1,FAAH,enzyme activity,inhibitor,,10 µM,cell membranes,48
COc1cc2c3c(c1OC)-c1cc4c(cc1CC3N(C)CC2)OCO4 (racemic),HTR2C,ligand displacement,,radioligand,10 µM,,103
COc1ccccc1N(C)C(=O)Oc1nsnc1N1CCCCC1,FAAH,enzyme activity,inhibitor,,10 µM,cell membranes,18
C#Cc1n[nH]c2c(-c3cn([C@@H](C)c4ccccc4)c(=O)[nH]c3=O)cc(F)cc12,ROCK1,enzyme activity,inhibitor,,0.1 µM,,3.5
CN(C(=O)Oc1nsnc1N1CCCCC1)c1ccccc1[N+](=O)[O-],FAAH,enzyme activity,inhibitor,,10 µM,cell membranes,46
CCOC(=O)c1ccc(OC(=O)CCCCCNC(=N)N)cc1,MMP3,enzyme activity,inhibitor,,10 µM,,18
CN(C(=O)Oc1nsnc1N1CCCCC1)C1CCCCC1,FAAH,enzyme activity,inhibitor,,10 µM,cell membranes,16
COCc1c(-c2cc3cc(C)cc(OC)c3s2)c2c(N)ncnn2c1CN1CCNC(=O)C1,"B1 bradykinin receptor (BDKRB1, Homo sapiens, UniProt P46663)",ligand displacement,,radioligand,10 µM,,5
C#Cc1n[nH]c2c(-c3cn(C(C)c4ccccn4)c(=O)[nH]c3=O)cc(F)cc12 (stereo not drawn),ROCK1,enzyme activity,inhibitor,,1 µM,,-2.6
COc1ccc(S(=O)(=O)N(CC(=O)NO)CC(C)C)cc1,MMP3,enzyme activity,inhibitor,,1 µM,,100
Clc1ccc2c(C3CCN(CCc4c[nH]c5ccccc45)CC3)c[nH]c2c1,PTGS1,enzyme activity,inhibitor,,10 µM,,31
CN(C(=O)Oc1nsnc1N1CCCCC1)c1ccc(C#N)cc1,FAAH,enzyme activity,inhibitor,,10 µM,cell membranes,19
Cn1cc(-c2cccc(N3CCc4c(sc5c4CC(C)(C)C5)C3=O)c2CO)cc(Nc2ccncn2)c1=O,"Aurora kinase A (AURKA, Homo sapiens, UniProt O14965)",enzyme activity,inhibitor,,1 µM,,3
COc1cc(Nc2ncc(F)c(Nc3ccc4c(n3)NC(=O)C(C)(C)O4)n2)cc(OC)c1OC,"Serine/threonine-protein kinase SIK3 (SIK3, Homo sapiens, UniProt Q9Y2K2)",binding,,competition with immobilised ligand,10 µM,,35
CCC(C)c1ccccc1OCC(=O)N1CCC(C(=O)Nc2ccc3c(c2)OCO3)CC1 (stereo not drawn),"Trypanothione synthetase (Trypanosoma cruzi, UniProt Q9GT49)",enzyme activity,inhibitor,absorbance,25 µM,,5.5
CC(C)N1CCC[C@H]1CNC(=O)c1cn(C2CCCC2)c(=O)c2c1c1ccccc1n2C,MTNR1A,ligand displacement,,radioligand,10 µM,,37
OC(c1ccc(F)cc1)C(F)(F)CCN1CCC(O)(c2ccc(Cl)cc2)CC1 (racemic),Tmem97,ligand displacement,,radioligand,10 µM,,> 50
CCN(CC)CCCC[C@H](NC(=O)[C@H](CC(C)C)NC(=O)[C@H](C)NC(=O)[C@H](Cc1ccccc1)NC(=O)c1ccc(C(C)(C)C)cc1)C(=O)N[C@@H](CO)C(=O)OC,MTNR1A,ligand displacement,,radioligand,10 µM,,8
Cc1ncc(C)n2nc(/C=C/c3nc(N4CCCC4)cc(N4CCOCC4)n3)nc12,PTGS1,enzyme activity,inhibitor,,10 µM,,10
Cn1cc(-c2cc(F)cc(N3CCn4c(cc5c4CCCC5)C3=O)c2CO)cc(Nc2ccc(N3CCN(C4COC4)CC3)cn2)c1=O,"Mitogen-activated protein kinase kinase kinase 8 (MAP3K8, Homo sapiens, UniProt P41279)",enzyme activity,inhibitor,,0.1 µM,,17
